Source: ChEMBL document CHEMBL1240447, “Synthesis and bioactivity of sphingosine kinase inhibitors and their novel aspirinyl conjugated analogs” (Eur J Med Chem, 2010)
Activity calls are given as the source filed them. The calls are words filed in the database; no cut-off is given here.

Columns and labels:
MIA PaCa-2 = experiment: Cytotoxicity against human MIAPaCa2 cells after 72 hrs by SRB assay; format: functional, cell-based; settings: MIA PaCa-2, 72 h
[1] = Cytotoxicity against human MCF10A cells after 72 hrs by SRB assay; format: cell-based; settings: MCF-10A
[2] = Metabolic stability of the compound in fetal bovine serum assessed as compound remaining after 72 hrs by HPLC analysis; format: ADME, cell-free, Bos taurus; settings: cattle, read-out: Stability
In short: (§1)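 Compound in DMSO, 1 mg/mL, added to 5 mL DMEM with 10% FBS (no cells) and shaken at 37 °C; samples at 0, 2, 16 and 72 h filtered and run on C18 HPLC; conjugate remaining and released parent SKI expressed as percentages of peak areas per time point.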

[3] = Cytotoxicity against human U87MG cells after 72 hrs by SRB assay; format: functional, cell-based, U-87MG ATCC; settings: U-87 MG
MDA-MB-231 = experiment: Cytotoxicity against human MDA-MB-231 cells after 72 hrs by SRB assay; format: functional, cell-based; settings: MDA-MB-231, 72 h
Serum [4] = experiment: Metabolic stability of the compound in fetal bovine serum assessed as conversion of SKI-2 after 2 hrs by HPLC analysis; format: ADME, cell-free, Bos taurus; settings: cattle; in short: as §1
[5] = Chemical stability of the compound assessed as compound remaining after 72 hrs by HPLC analysis; format: physicochemical
In short: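 Compound in DMSO, 1 mg/mL, added to 5 mL serum-free DMEM (no cells) and shaken at 37 °C; samples taken at 0, 2, 16 and 72 h, filtered and analyzed by C18 HPLC; percentages of parent and conjugate peak areas calculated per time point.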

[6] = Cytotoxicity against human H441 cells after 72 hrs by SRB assay; format: functional, cell-based; settings: NCI-H441, 72 h
Serum [7] = experiment: Metabolic stability of the compound in fetal bovine serum assessed as conversion of SKI-2 after 72 hrs by HPLC analysis; format: ADME, cell-free, Bos taurus; settings: cattle; in short: as §1
HeLa = experiment: Cytotoxicity against human HeLa cells after 72 hrs by SRB assay; format: functional, cell-based
Serum [8] = experiment: Metabolic stability of the compound in fetal bovine serum assessed as conversion of SKI-2 after 16 hrs by HPLC analysis; format: ADME, cell-free, Bos taurus; settings: cattle; in short: as §1
A549 = experiment: Cytotoxicity against human A549 cells after 72 hrs by SRB assay; format: functional, cell-based; settings: A549, 72 h
NCI-H226 = experiment: Cytotoxicity against human NCI-H226 cells after 72 hrs by SRB assay; format: functional, cell-based; settings: NCI-H226, 72 h
[9] = biological target: Sphingosine kinase 1 (Homo sapiens) (UniProt Q9NYA1); experiment: Inhibition of Sphingosine kinase 1 in human HeLa cells at >=5 uM pre-incubated for 24 hrs; format: cell-based
In short: (§2)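 HeLa cells preincubated 24 h with compound or DMSO; cytosol (100,000g supernatant) at 10 µg protein incubated with 50 µM D-erythro-sphingosine, 200 µM ATP plus [γ-32P]ATP in pH 7.4 Tris buffer, 30 min, 37 °C; S1P resolved by TLC and quantified by scintillation counting; triplicate.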

MEF = experiment: Cytotoxicity against MEF after 72 hrs by SRB assay; format: cell-based; settings: Mus musculus
[10] = biological target: Sphingosine kinase 1 (Homo sapiens) (UniProt Q9NYA1); experiment: Inhibition of Sphingosine kinase 1 in human HeLa cells at 1.25 uM pre-incubated for 24 hrs; format: cell-based; in short: as §2
NCI-H460 = experiment: Cytotoxicity against human H460 cells after 72 hrs by SRB assay; format: functional, cell-based; settings: NCI-H460, 72 h
[11] = Half life in C3H-HEJ mouse serum at 60 mg/kg, ip up to 16 hrs by HPLC analysis; format: ADME, organism-based; set-up: dose 60 mg/kg, route intraperitoneal
Serum [12] = experiment: Metabolic stability of the compound in fetal bovine serum assessed as conversion of SKI-1 after 16 hrs by HPLC analysis; format: ADME, cell-free, Bos taurus; settings: cattle; in short: as §1

Sphingosine kinase 1 (Homo sapiens), sequence (Q9NYA1 whole entry): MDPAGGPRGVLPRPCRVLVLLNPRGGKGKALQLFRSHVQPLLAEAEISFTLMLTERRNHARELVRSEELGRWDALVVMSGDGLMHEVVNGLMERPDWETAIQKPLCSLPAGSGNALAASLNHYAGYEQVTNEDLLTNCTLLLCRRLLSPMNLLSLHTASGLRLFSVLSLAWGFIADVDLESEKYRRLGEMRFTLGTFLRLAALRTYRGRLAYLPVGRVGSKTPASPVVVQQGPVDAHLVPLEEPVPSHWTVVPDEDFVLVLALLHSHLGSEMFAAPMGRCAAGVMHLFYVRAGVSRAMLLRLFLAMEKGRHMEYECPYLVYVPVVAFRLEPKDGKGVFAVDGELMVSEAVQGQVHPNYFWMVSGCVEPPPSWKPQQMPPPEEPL

| remaining at 72 h [2] | Stability (Serum [4]) | Stability [5] | Stability (Serum [7]) | Stability (Serum [8]) | Activity [9] | Activity [10] | half-life [11] | Stability (Serum [12]) | Compound | IC50 (MIA PaCa-2) | IC50 [1] | IC50 [3] | IC50 (MDA-MB-231) | IC50 [6] | IC50 (HeLa) | IC50 (A549) | IC50 (NCI-H226) | IC50 (MEF) | IC50 (NCI-H460) |
| --- | --- | --- | --- | --- | --- | --- | --- | --- | --- | --- | --- | --- | --- | --- | --- | --- | --- | --- | --- |
| 25% | 15% | Stable | 75% | 50% | Active | Active |  |  | CC(=O)Oc1ccccc1C(=O)Oc1ccc(Nc2nc(-c3ccc(Cl)cc3)cs2)cc1 | 8.7 µM | 11.3 µM | 8.1 µM | 8.4 µM | 5.7 µM | 11.2 µM | 5.9 µM | 6.7 µM | 9.4 µM | 9.1 µM |
|  |  |  |  |  |  |  |  |  | Oc1ccc(Nc2nc(-c3ccc(Cl)cc3)cs2)cc1 | 7.7 µM | 14.5 µM | 10.7 µM | 8.2 µM | 8 µM | 9.1 µM | 7.8 µM | 8.6 µM | 8.9 µM | 9.2 µM |
|  |  |  |  |  |  |  | 7 h |  | O=C(N/N=C/c1c(O)ccc2ccccc12)c1cc(-c2ccc3ccccc3c2)n[nH]1 | 4.8 µM | 4.1 µM | 1 µM | 4.4 µM | 2 µM | 1 µM | 3.8 µM | 5.7 µM | 5 µM | 3.2 µM |
|  |  | Stable |  |  | Active | Active | 10 h | 80% | CC(=O)Oc1ccccc1C(=O)Oc1ccc2ccccc2c1/C=N/NC(=O)c1cc(-c2ccc3ccccc3c2)n[nH]1 | 1.6 µM | 2.6 µM | 1.5 µM | 1.3 µM | 0.6 µM | 1 µM | 0.9 µM | 1.7 µM | 5.5 µM | 1.2 µM |
